Results published in ChEMBL document CHEMBL4831507, “Development of FABP4/5 inhibitors with potential therapeutic effect on type 2 Diabetes Mellitus” (Eur J Med Chem, 2021).
Activity calls are given as the source filed them. The calls are words filed in the database; no cut-off is given here.

Key:
[1] = Metabolic stability in mouse liver microsomes assessed as half life at 0.1 uM preincubated for 10 mins followed by NADPH addition and measured for 60 mins by LC-MS/MS analysis; assay type: ADME, Microsome; conditions: time 70 min
Method in brief: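 Mouse liver microsomes 0.33 mg/mL in 0.1 M Tris pH 7.4 with 5 mM MgCl₂, 0.01% DMSO and 0.005% BSA. Compound final […]. Preincubated 10 min at 37 °C; reaction started with 1 mM NADPH. Samples at 0, 7, 17, 30 and 60 min quenched with cold methanol, then analysed by LC-MS/MS.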

[2] = biological target: Fatty acid-binding protein 5 (Homo sapiens, UniProt Q01469); assay: Displacement of 1,8-ANS from FABP5 (unknown origin) incubated for 3 mins by fluorescence based analysis
[3] = biological target: T1, Fatty acid-binding protein, adipocyte (Homo sapiens, UniProt P15090); assay: Displacement of 1,8-ANS from FABP4 (unknown origin) at 25 uM incubated for 3 mins by fluorescence based analysis relative to control
Method in brief: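 Single-concentration percent inhibition in the 1,8-ANS displacement assay with FABP4. Compound incubated with protein and probe in phosphate buffer for 3 min at room temperature; fluorescence read at ex 370/em 470 nm.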
Target sequence in this assay (P15090 2-132 limits assumed): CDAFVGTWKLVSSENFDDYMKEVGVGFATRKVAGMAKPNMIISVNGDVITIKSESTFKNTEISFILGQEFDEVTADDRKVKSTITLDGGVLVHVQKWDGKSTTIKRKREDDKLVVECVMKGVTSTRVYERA

3T3-L1 [4] = assay: Cytotoxicity against mouse 3T3-L1 cells assessed as reduction in cell viability at 100 uM incubated for 24 hrs by CCK8 assay; assay type: cell-based; conditions: 3t3-l1, 24 h
3T3-L1 [5] = assay: Anti-lipolytic activity in mouse 3T3-L1 cells assessed as inhibition of forskolin-stimulated glycerol release at 80 uM preincubated for 24 hrs followed by forskolin stimulation for 1 hr; assay type: functional, cell-based; conditions: time 25.0 hrs
[6] = biological target: T1, Fatty acid-binding protein, adipocyte; assay: Displacement of 1,8-ANS from FABP4 (unknown origin) incubated for 3 mins by fluorescence based analysis
Method in brief: (§1)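 1,8-ANS displacement using purified recombinant FABP3, FABP4 or FABP5. Compound incubated with protein and 1,8-ANS in phosphate buffer for 3 min at room temperature. Fluorescence read at ex 370/em 470 nm. IC50 by nonlinear regression, mean ± SD of three independent experiments.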
Target sequence in this assay (P15090 whole entry): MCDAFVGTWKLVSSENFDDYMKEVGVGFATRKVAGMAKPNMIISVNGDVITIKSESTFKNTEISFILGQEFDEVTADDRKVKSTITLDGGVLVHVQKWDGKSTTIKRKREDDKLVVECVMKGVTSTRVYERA

[7] = biological target: Fatty acid-binding protein, heart (Homo sapiens, UniProt P05413); assay: Displacement of 1,8-ANS from FABP3 (unknown origin) incubated for 3 mins by fluorescence based analysis; method in brief: as §1
Homo sapiens [8] = organism: Homo sapiens; assay: Selectivity ratio of IC50 for FABP3 (unknown origin) to IC50 for FABP4 (unknown origin); method in brief: as §1
Homo sapiens [9] = organism: Homo sapiens; assay: Selectivity ratio of IC50 for FABP3 (unknown origin) to IC50 for FABP5 (unknown origin); method in brief: as §1

Fatty acid-binding protein 5, sequence (Q01469 whole entry): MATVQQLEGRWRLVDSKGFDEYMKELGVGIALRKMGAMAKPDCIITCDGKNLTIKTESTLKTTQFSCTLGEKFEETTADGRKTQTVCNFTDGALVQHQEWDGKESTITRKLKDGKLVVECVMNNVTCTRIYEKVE
Fatty acid-binding protein, heart, sequence (P05413 whole entry): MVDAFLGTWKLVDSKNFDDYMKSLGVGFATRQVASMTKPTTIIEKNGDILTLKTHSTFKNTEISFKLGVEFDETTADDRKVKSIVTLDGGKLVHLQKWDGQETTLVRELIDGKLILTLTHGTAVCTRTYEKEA

| IC50 [2] [µM] | inhibition [3] [%] | IC50 [6] [µM] | SMILES | other results |
| --- | --- | --- | --- | --- |
| 2.9 | 50 | – | COc1c(-c2ccccc2C(C)C)cc(S(=O)(=O)Nc2ccc(F)c(CC(=O)O)c2)c2ccccc12 | half-life at 0.1 µM [1]: 15.1 min; Activity (3T3-L1 [4]): Non-Toxic; Activity (3T3-L1 [5]): Active |
| – | 82 | 4.84 | O=C(O)c1cc(NS(=O)(=O)c2ccc(-c3ccccc3)c3ccccc23)ccc1F | – |
| 7.72 | 80 | 5.16 | COc1c(-c2ccccc2C)cc(S(=O)(=O)Nc2ccc(F)c(CC(=O)O)c2)c2ccccc12 | – |
| – | 95 | 4.71 | COc1c(-c2ccc(F)cc2)cc(S(=O)(=O)Nc2ccc(F)c(CC(=O)O)c2)c2ccccc12 | – |
| – | 96 | 3.14 | COc1c(-c2ccc(F)cc2F)cc(S(=O)(=O)Nc2ccc(F)c(CC(=O)O)c2)c2ccccc12 | – |
| – | 52 | – | COc1c(-c2cc(Cl)ccc2Cl)cc(S(=O)(=O)Nc2ccc(F)c(CC(=O)O)c2)c2ccccc12 | – |
| 8.97 | 95 | 2.63 | COc1c(-c2ccc(F)cc2C)cc(S(=O)(=O)Nc2ccc(F)c(C(=O)O)c2)c2ccccc12 | half-life at 0.1 µM [1]: 102 min; Activity (3T3-L1 [5]): inactive |
| – | 87 | 5.25 | COc1c(-c2ccccc2F)cc(S(=O)(=O)Nc2ccc(F)c(CC(=O)O)c2)c2ccccc12 | – |
| 8.2 | 74 | 12.5 | O=C(O)c1cc(NS(=O)(=O)c2ccc(-c3ccccc3OC(F)(F)F)c3ccccc23)ccc1F | – |
| 6.08 | 90 | 4.77 | COc1c(-c2ccc(F)cc2Cl)cc(S(=O)(=O)Nc2ccc(F)c(CC(=O)O)c2)c2ccccc12 | Activity (3T3-L1 [4]): Non-Toxic |
| – | 88 | 5 | COc1c(-c2ccc(F)c(Cl)c2)cc(S(=O)(=O)Nc2ccc(F)c(CC(=O)O)c2)c2ccccc12 | – |
| 6.33 | 78 | 7.84 | O=C(O)c1cc(NS(=O)(=O)c2ccc(-c3ccc(F)c(Cl)c3)c3ccccc23)ccc1F | Activity (3T3-L1 [4]): Non-Toxic; IC50 [7]: 103 µM; Ratio IC50 (Homo sapiens [8]): 13.1; Ratio IC50 (Homo sapiens [9]): 16.3 |
| 16.8 | 74 | 11.9 | CC(C)c1ccccc1-c1ccc(S(=O)(=O)Nc2ccc(F)c(C(=O)O)c2)c2ccccc12 | – |
| – | 85 | 5 | Cc1cc(F)ccc1-c1ccc(S(=O)(=O)Nc2ccc(F)c(C(=O)O)c2)c2ccccc12 | half-life at 0.1 µM [1]: 88.4 min; Activity (3T3-L1 [4]): Non-Toxic; Activity (3T3-L1 [5]): Active |
| – | 86 | 8.03 | COc1c(-c2ccccc2O)cc(S(=O)(=O)Nc2ccc(F)c(CC(=O)O)c2)c2ccccc12 | – |
| – | 52 | – | O=C(O)c1cc(NS(=O)(=O)c2ccc(-c3ccncc3)c3ccccc23)ccc1F | – |
| – | 97 | 6.34 | Cc1c(Cl)cccc1OCc1[nH]c2nc(-c3ccccc3)nn2c(=O)c1C | IC50 [7]: 1.95 µM; Ratio IC50 (Homo sapiens [8]): 0.31; Ratio IC50 (Homo sapiens [9]): 0.08 |
| – | 85 | 4.7 | O=C(O)c1cc(NS(=O)(=O)c2ccc(-c3ccc(F)cc3F)c3ccccc23)ccc1F | Activity (3T3-L1 [4]): Non-Toxic |
| – | – | – | O=C(O)c1cc(NS(=O)(=O)c2ccc(OCCC3CCCCC3)c3ccccc23)ccc1F | half-life at 0.1 µM [1]: 23.5 min |
| – | 84 | 6.45 | COc1c(-c2cccc(Cl)c2F)cc(S(=O)(=O)Nc2ccc(F)c(CC(=O)O)c2)c2ccccc12 | – |
| – | 80 | 7.68 | O=C(O)c1cc(NS(=O)(=O)c2ccc(-c3ccc(F)cc3)c3ccccc23)ccc1F | – |
| – | 40 | – | O=C(O)c1cc(NS(=O)(=O)c2ccc(-c3ccc(C(F)(F)F)cc3)c3ccccc23)ccc1F | – |
| – | 73 | 8.24 | O=C(O)c1cc(NS(=O)(=O)c2ccc(-c3ccc(O)cc3)c3ccccc23)ccc1F | – |
| 3.2 | 63 | 14.3 | CCc1ccccc1-c1cc(S(=O)(=O)Nc2ccc(F)c(CC(=O)O)c2)c2ccccc2c1OC | – |
| 7.72 | 56 | – | COc1c(-c2ccccc2C(F)(F)F)cc(S(=O)(=O)Nc2ccc(F)c(CC(=O)O)c2)c2ccccc12 | – |
| – | 61 | – | Cc1noc(C)c1-c1ccc(S(=O)(=O)Nc2ccc(F)c(C(=O)O)c2)c2ccccc12 | – |
| 7.57 | 77 | 8.02 | COc1c(-c2ccccc2Cl)cc(S(=O)(=O)Nc2ccc(F)c(CC(=O)O)c2)c2ccccc12 | half-life at 0.1 µM [1]: 43.1 min; Activity (3T3-L1 [4]): Non-Toxic; Activity (3T3-L1 [5]): Active |
